{
  "source": "PubChem BioAssay AID651944",
  "about": "(The Scripps Research Institute Molecular Screening Center, 2012)",
  "note": "The source made the active and inactive calls.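 Rule for the calls: active = IC50 at or below 10 µM; inactive = IC50 above 10 µM.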",
  "data": [
    {"system": "E. coli V66 + mutant T4 phage, OD growth", "assay": "OD loss of phage-infected RecBCD+ E. coli – absorbance, round 2, counter-screen for AddAB inhibitor project, dose response (AID 651944)", "summary_of_the_method": "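Technique: absorbance at 600 nm; material: E. coli V66 (recBCD+) plus mutant T4 phage; probe or stimulus: mutant T4 phage, MOI 0.02; timing: 60 min compound pretreatment, 18 h infection, both 37 °C; replication: each concentration tested in triplicate; benchmarks: high control ciprofloxacin, low control DMSO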", "values": [
      {"smiles": "CCn1cc(C(=O)O)c(=O)c2cnc(N3CCN(C(=S)NC(=O)c4cccc(C)c4)CC3)nc21", "IC50": "> 39.5 µM (inactive)"},
      {"smiles": "CCn1cc(C(=O)O)c(=O)c2cnc(N3CCN(C(=S)Nc4ccccc4OC)CC3)nc21", "IC50": "> 119 µM (inactive)"},
      {"smiles": "CCn1cc(C(=O)O)c(=O)c2cnc(N3CCN(C(=S)NCc4ccccc4)CC3)nc21", "IC50": "> 119 µM (inactive)"},
      {"smiles": "CCn1cc(C(=O)O)c(=O)c2cnc(N3CCN(C(=S)Nc4cccc(C(F)(F)F)c4)CC3)nc21", "IC50": "77.8 µM (inactive)"},
      {"smiles": "CCn1cc(C(=O)O)c(=O)c2cnc(N3CCN(C(=S)Nc4ccc(Cl)cc4)CC3)nc21", "IC50": "80.9 µM (inactive)"},
      {"smiles": "CCn1cc(C(=O)O)c(=O)c2cnc(N3CCN(C(=S)Nc4ccccc4F)CC3)nc21", "IC50": "> 119 µM (inactive)"}
    ]}
  ]
}
